Folding enthalpy and Tm data for 36 sequences are collected here from the array DNA melting data of Ke et al. (doi:10.1101/2024.01.08.574731).

The nature of data set [1]: folding enthalpy; higher = less favourable; fluorescence melt of hairpins on a sequencing array, two-state fit. The following applies: sodium 0.088 M. Put shortly:
(§1)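 Cy3 signals were normalised both to pre-quench Cy3 and to control constructs. They came from library hairpins carrying annealed Cy3 and quencher oligos on a sequenced MiSeq flow cell, imaged in 50 mM Na-HEPES pH 8.0, 25 mM NaCl, in 2.5 °C steps up to 60 °C. Bootstrapped two-state fits gave melting temperature and folding enthalpy, and four replicates were combined by inverse variance. Fitted temperatures were then raised by 9.35 °C to match UV melts.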

Data set [2] in a line: melting temperature; fluorescence melt of hairpins on a sequencing array, two-state fit, raised by 9.35 °C to match UV melts. The following applies: sodium 0.088 M. The method, boiled down: as §1

Take GGTCTCGAAAGAGGGACC ((((((....)))..))): in data set [1], the folding enthalpy is -22.4 kcal/mol. In data set [2], the Tm was determined as 44 °C.

For GGTCTCGAAAGAGTAACC ((((((....)))..))), the folding enthalpy in data set [1] was -21.9 kcal/mol. Further, the Tm in data set [2] worked out at 35.1 °C.

GGTCTCGAAAGAGTGACC ((((((....)))..))): the folding enthalpy in data set [1] was -24.5 kcal/mol. For the same sequence, in data set [2], the Tm amounted to 39.8 °C.

In the case of GGTCTCGGAAACGAGGTC (..((((....))))..), the folding enthalpy in data set [1] is -15.9 kcal/mol. In addition, the Tm in data set [2] was 38.2 °C.

Take GGTCTGCGAAAGCAAACC (((.(((....))).))): the folding enthalpy in data set [1] is -26.9 kcal/mol. Further, the Tm in data set [2] turned out to be 47.1 °C.

For GGTCTTGGAAACAAGGCC ((.((((....)))).)), the folding enthalpy in data set [1] is -48.6 kcal/mol. The Tm in data set [2] turned out to be 54.7 °C.

Regarding GGTGAAGGAAACCTCACC (((((.(....).))))), the folding enthalpy in data set [1] is -29.6 kcal/mol. The Tm in data set [2] worked out at 46.2 °C.

For the sequence GGTGAAGGAAACTTCATC (.(((((....))))).), the folding enthalpy in data set [1] is -25.3 kcal/mol. In data set [2], the Tm stood at 42.1 °C.

Consider GGTGACGAAAGTCACACC ((((((....)))..))), for which, in data set [1], the folding enthalpy is -7.84 kcal/mol. For the same sequence, the Tm in data set [2] was found to be 56 °C.

GGTGACGAAAGTCCGACC ((((((....)))..))): in data set [1], the folding enthalpy was -15.3 kcal/mol. The Tm in data set [2] was determined as 39 °C.

Turning to GGTGACGAAAGTCCTACC ((((((....)))..))), the folding enthalpy in data set [1] was -13.8 kcal/mol. Also, in data set [2], the Tm came to 33.5 °C.

As for GGTGACGAAAGTCTACC ((((((....))).))), the folding enthalpy in data set [1] was -21.4 kcal/mol. For the same sequence, the Tm in data set [2] turned out to be 49 °C.

In the case of GGTGACGGAAACGTTGCC ((..(((....)))..)), in data set [1], the folding enthalpy was -34.3 kcal/mol. Further, the Tm in data set [2] amounted to 48.1 °C.

GGTGAGCCGAAAGGCACC (((..(((....)))))): in data set [1], the folding enthalpy was -13.2 kcal/mol. Besides, the Tm in data set [2] amounted to 44.3 °C.

On to GGTGAGCGAAAGCTACC (((.(((....)))))), for which, in data set [1], the folding enthalpy is -19.2 kcal/mol. The Tm in data set [2] came to 51.7 °C.

In the case of GGTGAGGGAAACCTCGTC (..((((....))))..), the folding enthalpy in data set [1] is -13.3 kcal/mol. Also, the Tm in data set [2] worked out at 33.2 °C.

GGTGAGGGAAACTTCACC (((((.(....).))))): in data set [1], the folding enthalpy was -32.1 kcal/mol. In addition, in data set [2], the Tm amounted to 46.8 °C.

Turning to GGTGAGTCGAAAGACACC (((..(((....)))))), in data set [1], the folding enthalpy was -17.9 kcal/mol. In addition, the Tm in data set [2] amounted to 39.5 °C.

On to GGTGATCGAAAGATAACC (((.(((....))).))), for which, in data set [1], the folding enthalpy is -29.5 kcal/mol. Moreover, the Tm in data set [2] worked out at 47.7 °C.

Consider GGTGATGGAAACATCACC (((((((....))))))), for which the folding enthalpy in data set [1] was -39.6 kcal/mol. Also, the Tm in data set [2] amounted to 65.6 °C.

For GGTGATGGAAACATCATC (.(((((....))))).), the folding enthalpy in data set [1] was -30.6 kcal/mol. Moreover, the Tm in data set [2] was found to be 47.8 °C.

For the sequence GGTGATGGAAACATTACC (((.(((....))).))), the folding enthalpy in data set [1] is -30.2 kcal/mol. Besides, in data set [2], the Tm worked out at 45.2 °C.

On to GGTGATGGAAACGTCACC (((((.(....).))))), for which the folding enthalpy in data set [1] was -49.9 kcal/mol. Moreover, in data set [2], the Tm was found to be 53.5 °C.

As to GGTGATGGAAACGTTACC (((.(.(....).).))), in data set [1], the folding enthalpy is -19.2 kcal/mol. The Tm in data set [2] was 30.4 °C.

Turning to GGTGCACGAAAGTGAACC (((.(((....))).))), the folding enthalpy in data set [1] was -35.3 kcal/mol. Also, the Tm in data set [2] is 61.4 °C.

On to GGTGCAGGAAACTACACC ((((.((....)).)))), for which, in data set [1], the folding enthalpy was -32.1 kcal/mol. For the same sequence, the Tm in data set [2] amounted to 43.4 °C.

Consider GGTGCAGGAAACTGTACC (((.(((....))).))), for which, in data set [1], the folding enthalpy is -45.4 kcal/mol. In addition, in data set [2], the Tm was determined as 52.6 °C.

As to GGTGCCGAAAGGCAAACC ((((((....)))..))), the folding enthalpy in data set [1] is -14.6 kcal/mol. Also, the Tm in data set [2] was determined as 50.9 °C.

Take GGTGCCGAAAGGCACACC ((((((....)))..))): the folding enthalpy in data set [1] was -6.62 kcal/mol. The Tm in data set [2] worked out at 58 °C.

Regarding GGTGCCGAAAGGCCCACC ((((((....)))..))), the folding enthalpy in data set [1] is -11.4 kcal/mol. Also, the Tm in data set [2] is 50.6 °C.

GGTGCCGAAAGGCGTACC ((((((....)))..))): in data set [1], the folding enthalpy was -15.5 kcal/mol. In addition, in data set [2], the Tm worked out at 48.5 °C.

With GGTGCCGGAAACGGTGCC ((..(((....)))..)), in data set [1], the folding enthalpy is -41.5 kcal/mol. The Tm in data set [2] is 56.6 °C.

On to GGTGCGACGAAAGTCACC (((..(((....)))))), for which, in data set [1], the folding enthalpy was -16.5 kcal/mol. For the same sequence, in data set [2], the Tm turned out to be 42.5 °C.

Take GGTGCGGCGAAAGCCACC (((..(((....)))))): in data set [1], the folding enthalpy is -14 kcal/mol. For the same sequence, in data set [2], the Tm is 48.2 °C.

With GGTGCTCCGAAAGGAACC (((..(((....)))))), the folding enthalpy in data set [1] was -11.3 kcal/mol. Moreover, the Tm in data set [2] amounted to 32.5 °C.

Consider GGTGCTGCGAAAGCAACC (((..(((....)))))), for which the folding enthalpy in data set [1] is -14.4 kcal/mol. Moreover, the Tm in data set [2] came out at 43.8 °C.
